# An excerpt weighted towards active compounds, which were near 5.4% of everything screened.
# Mdm2 MdmX PPI = inhibitors of human Mdm2/MdmX interaction. SaOS-2 split-luciferase Mdm2/MdmX complementation, luminescence. actives 3% (n = 330,000). O15151+Q00987. inhibition, % at 8 µM;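 active = inhibition of at least 50% at 8 µM in the primary screen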
# Target sequence (O15151 whole entry, looked up): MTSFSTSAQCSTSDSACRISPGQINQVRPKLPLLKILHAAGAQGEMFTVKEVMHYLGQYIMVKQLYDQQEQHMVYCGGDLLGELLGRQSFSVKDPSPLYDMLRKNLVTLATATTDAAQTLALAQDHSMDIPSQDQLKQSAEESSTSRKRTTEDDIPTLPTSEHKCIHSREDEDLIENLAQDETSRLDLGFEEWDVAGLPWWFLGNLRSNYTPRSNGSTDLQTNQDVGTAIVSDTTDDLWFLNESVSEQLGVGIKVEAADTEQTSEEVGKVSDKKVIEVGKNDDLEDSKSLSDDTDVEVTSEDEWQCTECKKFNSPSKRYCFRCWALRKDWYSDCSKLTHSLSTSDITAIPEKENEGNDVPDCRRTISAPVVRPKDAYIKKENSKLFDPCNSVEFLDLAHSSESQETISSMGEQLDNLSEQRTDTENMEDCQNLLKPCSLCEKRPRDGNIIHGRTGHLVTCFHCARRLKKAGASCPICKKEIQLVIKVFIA
# Target sequence (Q00987 whole entry, looked up): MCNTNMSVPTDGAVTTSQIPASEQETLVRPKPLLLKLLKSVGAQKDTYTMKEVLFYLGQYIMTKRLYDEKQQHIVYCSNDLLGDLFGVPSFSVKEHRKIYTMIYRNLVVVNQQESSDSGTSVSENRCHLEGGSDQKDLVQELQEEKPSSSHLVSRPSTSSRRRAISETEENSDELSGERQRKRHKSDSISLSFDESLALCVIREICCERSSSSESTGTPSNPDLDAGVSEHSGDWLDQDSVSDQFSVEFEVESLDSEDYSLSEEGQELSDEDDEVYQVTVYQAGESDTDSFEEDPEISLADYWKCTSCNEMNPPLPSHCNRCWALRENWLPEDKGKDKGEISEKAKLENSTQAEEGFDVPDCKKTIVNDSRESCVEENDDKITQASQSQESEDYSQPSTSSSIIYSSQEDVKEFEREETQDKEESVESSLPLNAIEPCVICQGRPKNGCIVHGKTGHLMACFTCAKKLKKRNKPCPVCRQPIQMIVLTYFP
# T cruzi repl = T. cruzi replication inhibition; T. cruzi beta-gal in NIH3T3, luminescence, 90 h; inhibition, % (no concentration beside the values); actives 1.4% (n = 300,000);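 active = mean inhibition across valid replicates above about 55%, limit read from the data; inconclusive = mean below that limit but half or more replicates reach it; inactive = mean below it, under half of replicates reach it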;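 note: signal also drops with host cell toxicity which is not excluded here; 0% = plate median of DMSO wells and 100% = zero luminescence signal; higher percent means less beta-gal luminescence so fewer parasites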
#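 Assay system: NIH/3T3 host cells with β-galactosidase reporter T. cruzi; input: 5,000 host fibroblasts per well; compound: single 50 nL compound addition per well in DMSO; timing: ≥90 h infection period, 3 h prior cell attachment; measured by: GalScreen β-gal luminescence, detergent lysis, 60 min; evaluation: percent inhibition of parasite-derived β-gal signal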
# CSC inhib = blocks cancer stem cells; cancer stem cell-like cells viability, luminescence; inhibition, % at 7.5 µM; actives 1.1% (n = 300,000); AID 2717; in the data active = inhibition above about 75%; inconclusive = no clear call, values can overlap the other calls; tested in HMLE shEcad cells
# aSyn 5UTR inh = MLPCN primary screen, SNCA 5' untranslated region. alpha-synuclein 5'UTR reporter, inhibitor activity. inhibition, % (tested at 7.5 µM). actives 0.82% (n = 300,000). AID 1813; in the data active = inhibition above about 60%; inconclusive = no clear call, values can overlap the other calls;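 note: H4 neuroglioblastoma cells stably carrying SNCA 5'UTR luciferase fusion; 0% = DMSO wells and 100% = positive control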
# SKKanGAS inh = SKKanGAS growth inhibition | S. pyogenes SKKanGAS, kanamycin growth, BacTiter-Glo, 6 h | inhibition, % at 7.5 µM | actives 1.3% (n = 300,000);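 active = mean replicate score, as percent of positive control median, at least 50; inconclusive = mean below 50 but one replicate at or above 50; inactive = mean and every replicate below 50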;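 note: strain carries kanamycin resistance gene driven by streptokinase promoter and grows in 40 µg/ml kanamycin; loss of luminescence reflects streptokinase promoter inhibition or plain growth inhibition; 0% = median of DMSO wells and 100% = positive control at its reference dose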
# Mdm2-MdmX conf = human Mdm2/MdmX binding inhibition, confirmed. actives 55% (n = 10,000). shares compounds with Mdm2 MdmX PPI. inhibition, % at 8 µM. luminescent assay. AID 489028; in the data active = inhibition above about 40%
# Full FLuc ctr = full-length luciferase inhibition in Mdm2/MdmX counter-screen; AID 504607; inhibition, % at 8 µM; shares compounds with Mdm2 MdmX PPI; actives 77% (n = 6,200); SaOS-2 full-length luciferase counterscreen, luminescence;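 active = mean inhibition at 8 µM reaching about 37%, which flags the compound as non-specific, limit read from the data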;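 note: p53-null SaOS-2 cells with luciferase driven by a doxycycline-inducible promoter; compound on cells about two nights before reading with doxycycline added after day one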
# * hit, by the source's call; ? = inconclusive; . = no result given; ! = not confirmed by another sample.
SMILES,Mdm2 MdmX PPI,T cruzi repl,CSC inhib,aSyn 5UTR inh,SKKanGAS inh,Mdm2-MdmX conf,Full FLuc ctr
Cc1ccc2cc3c(N)c(C(=O)N4CCOCC4)sc3nc2c1,-20,-9,-2,-7,0,.,.
Cc1ccc(NC(=O)CCC(=O)N2CCC(C)CC2)c([N+](=O)[O-])c1,11,3,-5,-2,-1,.,.
CCCCn1c(N)c(N(CCC(C)C)C(=O)C2CC(=O)N(c3ccccc3OCC)C2)c(=O)[nH]c1=O (stereo not given),-8,-6,-13,-2,.,.,.
Cc1ccc(S(=O)(=O)N(C)C)cc1NC(=O)COC(=O)c1ccc(Cl)cc1,-31,-5,4,-4,-2,.,.
Cc1ccc(C(O)(C(=O)NNc2ccc3ccccc3n2)c2ccc(C)cc2)cc1,51*!,36,-16,-17,71*,27,.
CCOC(=O)c1c(N=CN(C)C)c2cc([N+](=O)[O-])cnc2n1C,7,2,-3,11,2,.,.
O=C(O)C1C2C=CC3(CN(C/C=C/c4ccccc4)C(=O)C13)O2 (stereo not given),16,-21,.,27,5,.,.
CCc1cccc(NC(=O)C2CCCN2S(=O)(=O)c2ccc3c(c2)CC(C)N3C(C)=O)c1 (stereo not given),10,-10,.,31,5,.,.
COc1ccc(C(CNC(=O)c2oc3cc(C)c(C)cc3c2C)N2CCCCC2)cc1 (stereo not given),51*,17,7,11,-14,-10,.
Cc1oc(=O)c(NC(=O)c2ccccc2)cc1C(N)=O,-9,7,-5,1,.,.,.
CC(=O)N1CCC(C(=O)Nc2ccc(S(=O)(=O)N3CCCCC3)cc2)CC1,-2,-5,-10,-1,-10,.,.
COc1cccc(Cl)c1NC(=O)N1CCc2c([nH]c3ccccc23)C1C(F)(F)F (stereo not given),19,35,16,-10,20,.,.
CCN(C[C@H]1N[C@@](C)(C(=O)OC)[C@H]2C(=O)N(Cc3ccccc3)C(=O)[C@@H]12)S(=O)(=O)c1ccc(C(C)(C)C)cc1,37,.,.,.,.,.,.
O=C(N/N=C/c1c(-c2ccccc2)[nH]c2ccccc12)c1cccnc1,52*,8,4,-34,4,53*,68*
O=C(NCc1cccnc1)c1ccc(COc2ccccc2Br)cc1,11,12,29,-26,-16,.,.
COc1cc2cc(-c3ccc(O)cc3O)nc(C)c2cc1OC,84*,14,23,-116,1,53*,53*
C[C@H]1[C@H](C)CC[C@]2(C(=O)O)CC[C@]3(C)C(=CC[C@@H]4[C@@]5(C)C[C@@H](O)[C@H](O)C(C)(C)[C@@H]5CC[C@]43C)[C@H]12,68*,17,95*,5,103*,25,.
COc1ccc(-n2nc3c(N4CCC(C(=O)NCCc5ccccc5C)CC4)nnc(C)c3c2C)cc1,36,10,?,19,-8,.,.
CCN(CC(=O)Nc1ccc(OC)cc1)C(=O)c1cc(-c2cccs2)nn1-c1ccccc1,60*,3,22,13,3,55*,90*
OCCC1CN(Cc2ccc(C(F)(F)F)cc2)CCN1Cc1ccccc1 (stereo not given),25,10,.,-5,-12,.,.
CC(C)(C)OC(=O)[C@H](Cc1ccccc1)NC(=O)c1[nH]cnc1C(=O)Nc1ccc(Cl)cc1,51*,31,120*,16,91*,27,.
CCOC(=O)c1c(-c2ccc(-c3ccccc3)cc2)csc1NC(=O)CNCCN(C)C,83*,47,99*,101*,112*,53*,61*
COc1ccc(N=Nc2cc(C)c(O)c(CN3CCCCC3)c2)cc1,-35,-2,18,-3,-2,.,.
c1ccc(CN2CCCC3(CCCN(Cc4nc(CC5CC5)no4)C3)C2)cc1 (stereo not given),7,54,23,-3,-3,.,.
CCN(CC)C(=O)[C@H]1C[C@H](CC(=O)NC(C)(C)C)C(=O)N2CCc3c([nH]c4cc(CCC(=O)N(C)C)ccc34)[C@]12C,-3,.,.,.,.,.,.
SMILES,Mdm2 MdmX PPI,T cruzi repl,CSC inhib,aSyn 5UTR inh,SKKanGAS inh,Mdm2-MdmX conf,Full FLuc ctr
Cc1ccc(-c2[nH]ncc2/C=N/n2c(COc3ccccc3C)nc3ccccc3c2=O)cc1,30,20,-8,5,10,.,.
CN(C)S(=O)(=O)c1cccc(NC(=O)c2cccc(S(=O)(=O)N3CCCCC3)c2)c1,29,-13,.,16,34,.,.
COc1ccc2oc(C(=O)NCCN3CCOCC3)c(C)c2c1OC,-14,-6,1,9,-7,.,.
COC(=O)N/N=C/c1ccccc1OCc1ccccc1,13,4,2,-1,5,.,.
CC(Oc1ccc(F)cc1)C(=O)Nc1ccc2ccccc2c1 (stereo not given),53*,-5,42,35,-7,35,.
CCCCCc1ccc(OCCCC[n+]2cccc(C)c2)c(CCCCC)c1,83*,52,109*,23,-4,90*,60*
O=C(Nc1cccc(Cl)c1)c1cccc(Oc2ccc([N+](=O)[O-])cc2Cl)c1,61*,-12,63,13,3,11,.
COc1ccc(/C(N)=N/OC(=O)Oc2ccccc2)cc1OC,-6,-14,-6,5,8,.,.
COc1cc(-c2nc3cnccn3c2Nc2ccc(C)cc2)ccc1O,69*,14,-22,22,2,8,.
Cc1cc(C(=O)CCl)c(C)n1CCc1ccc(F)cc1,92*,73*,56,4,-2,62*,34
O=C(C1CCCN(c2ncnc3c2nc2n3CCCCC2)C1)N1CCN(c2cccc(Cl)c2)CC1 (stereo not given),57*,22,45,12,19,9,.
O=c1nc2cccc3c2=c(/c1=C(\O)c1ccccc1)c1ccccc1c3=O,52*,11,2,-16,-4,28,.
Cc1cccc(Cn2nc(C(C)(C)C)cc2C(=O)Nc2ccc(F)cc2)c1,87*,24,70,32,?,81*,31
Cc1cccc(NC(=O)CSc2nncn2-c2ccccn2)c1,-13,-12,-6,-17,-1,.,.
COc1cc(/C=C2/OC(=O)c3cc([N+](=O)[O-])ccc32)cc(OC)c1OC,67*,-12,2,-18,13,0,.
COc1ccc(-c2nc(-c3ccccn3)no2)cc1,89*,12,88*,107*,.,91*,54*
COc1ccccc1N1CCN(CCCNC(=O)C2CCCN(c3ncnc4c3nc3n4CCCCC3)C2)CC1 (stereo not given),50*,25,-5,5,2,10,.
CCOC(=O)N1CCN(S(=O)(=O)c2ccc(C(=O)Nc3nnc(C)o3)cc2)CC1,17,0,-9,4,-4,.,.
Cc1ccc(C(=O)C2=C(O)C(=O)N(Cc3ccco3)C2c2cccc(Cl)c2)o1 (stereo not given),1,-2,-9,-7,22,.,.
COC(=O)c1ccc(C(=O)Nc2cc(Cl)ccc2Cl)cc1NC(=O)c1ccc(N(C)C)cc1,70*,-6,1,28,-3,7,.
Cc1ccc(NC(=O)Nc2cccc([N+](=O)[O-])c2)cc1F,57*,55*,21,-87,6,44*,45*
